Measured values as given in PubChem BioAssay.
Active and inactive are the calls of the source. Unless noted, no rule for the calls is given here.

Legend:
[1] = biological target: Pantothenate synthetase (Mycobacterium tuberculosis (strain ATCC 25618 / H37Rv)) (UniProt P9WIL5); assay: Coupled enzyme confirmation of inhibitors against recombinant Mtb PanC (AID 375); details: coupled enzyme assay; at 10 µM, stronger effect = higher value;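 also: 0% = full reaction with vehicle and 100% = no enzyme background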
Pantothenate synthetase (Mycobacterium tuberculosis (strain ATCC 25618 / H37Rv)), sequence (P9WIL5 whole entry, looked up): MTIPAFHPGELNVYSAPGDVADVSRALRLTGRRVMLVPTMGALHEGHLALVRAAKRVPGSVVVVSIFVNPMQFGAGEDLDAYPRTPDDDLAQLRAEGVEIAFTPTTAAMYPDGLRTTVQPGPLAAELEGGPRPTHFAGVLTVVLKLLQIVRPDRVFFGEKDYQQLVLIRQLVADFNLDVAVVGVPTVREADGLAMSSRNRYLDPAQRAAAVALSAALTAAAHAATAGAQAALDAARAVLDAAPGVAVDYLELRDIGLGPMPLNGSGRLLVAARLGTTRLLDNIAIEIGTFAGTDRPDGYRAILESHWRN

[2] = Her2 expression decrease, cell viability multiplex – SKBR3 breast tumor cells, AlphaScreen, ATP viability, primary screen (AID 461;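 active = Her2 level under about 52% in both replicate screens, with viability over 70% of control, limit read from the data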;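 as to Her2 level: lower value means less Her2 protein in the cells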;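 as to viability: percent of carrier control wells set as 100% viability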); details: SKBR3 Her2 protein level, 18-24 h, measured here: SKBR3 viability, ATP luminescence, at 10 µM
[3] = biological target: Receptor tyrosine-protein kinase erbB-2 (Homo sapiens) (UniProt P04626); assay: as above; details: 18-24 h, at 10 µM, stronger effect = lower value
Receptor tyrosine-protein kinase erbB-2 (Homo sapiens), sequence (P04626 whole entry, looked up): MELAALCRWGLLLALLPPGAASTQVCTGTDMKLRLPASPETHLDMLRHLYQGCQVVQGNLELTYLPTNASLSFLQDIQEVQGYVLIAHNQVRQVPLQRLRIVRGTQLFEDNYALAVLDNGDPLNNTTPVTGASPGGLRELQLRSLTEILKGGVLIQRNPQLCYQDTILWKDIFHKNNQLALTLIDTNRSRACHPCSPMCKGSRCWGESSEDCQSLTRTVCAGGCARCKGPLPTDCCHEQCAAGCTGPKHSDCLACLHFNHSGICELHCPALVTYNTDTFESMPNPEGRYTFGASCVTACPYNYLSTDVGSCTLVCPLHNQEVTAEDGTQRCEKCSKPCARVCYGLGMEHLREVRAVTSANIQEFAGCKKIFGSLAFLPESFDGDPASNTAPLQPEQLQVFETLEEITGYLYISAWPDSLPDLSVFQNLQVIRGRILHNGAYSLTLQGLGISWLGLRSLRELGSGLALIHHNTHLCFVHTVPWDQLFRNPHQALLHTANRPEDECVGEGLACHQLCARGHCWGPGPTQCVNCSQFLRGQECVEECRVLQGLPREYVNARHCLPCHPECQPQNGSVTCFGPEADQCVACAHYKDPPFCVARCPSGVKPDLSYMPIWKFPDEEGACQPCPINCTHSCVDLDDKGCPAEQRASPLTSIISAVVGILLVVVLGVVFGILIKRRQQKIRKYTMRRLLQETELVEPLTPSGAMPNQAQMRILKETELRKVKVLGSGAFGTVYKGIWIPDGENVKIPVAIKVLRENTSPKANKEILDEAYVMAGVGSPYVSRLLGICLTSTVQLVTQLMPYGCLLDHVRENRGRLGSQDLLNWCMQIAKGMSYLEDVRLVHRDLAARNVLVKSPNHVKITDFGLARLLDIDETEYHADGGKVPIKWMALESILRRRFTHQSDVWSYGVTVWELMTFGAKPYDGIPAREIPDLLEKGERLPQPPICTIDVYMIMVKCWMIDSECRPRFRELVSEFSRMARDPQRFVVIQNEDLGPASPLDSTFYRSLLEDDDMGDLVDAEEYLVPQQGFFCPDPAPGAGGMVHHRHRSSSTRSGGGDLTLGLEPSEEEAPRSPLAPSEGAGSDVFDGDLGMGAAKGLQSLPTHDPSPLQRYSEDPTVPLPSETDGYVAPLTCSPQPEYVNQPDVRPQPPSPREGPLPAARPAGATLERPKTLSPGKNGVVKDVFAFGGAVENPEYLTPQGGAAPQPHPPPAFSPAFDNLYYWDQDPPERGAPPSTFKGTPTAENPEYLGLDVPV

[4] = reduced viability of SK-BR-3 breast cancer cells – cell-based, 24 h, human, pilot screen (AID 572;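 active = viability at or below 10% of carrier control in both of two separate runs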;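 also: compound exposure lasted between 18 and 24 h rather than exactly 24 h; 100% = carrier-treated control wells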); details: SK-BR-3 viability, CellTiter-Glo luminescence, at 10 µM, stronger effect = lower value
[5] = HUVEC growth inhibition – cell-based, human, primary screen (AID 575;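 active = viability at or below 30% in both replicate assays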;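 also: 100% = median of untreated cell wells with 0.1% DMSO on each plate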); details: HUVEC proliferation, CellTiter-Glo luminescence, 72 h; at 10 µM; stronger effect = lower value
Method in brief: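 Assay system: primary human umbilical vein endothelial cells / Buffer or medium: endothelial basal medium with 2% FBS plus growth supplements / Compound dosing: one dose, 10 µM final, 0.1% DMSO / Timing: 72 h treatment at 37 °C / Signal: CTG luminescence / Benchmarks: 32 DMSO-only cell-control wells (high), 32 MePR drug-control wells (low) per plate / Plate: collagen-coated 384-well format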

[6] = H69AR cell proliferation blockers – human, duplicate replicates, primary screen (AID 580;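 active = viability at or under a set limit in both replicates, limit being median viability minus 3 SD, cut at about 48% in these data, passing the limit was not always enough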;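 also: 100% = mean luminescence of untreated wells and 0% = no signal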); details: H69AR lung tumor cells viability, ATP luminescence, 72 h; at 10 µM; stronger effect = lower value
[7] = MRP1 drug-resistance reversers in H69AR cells – cell-based, doxorubicin co-treatment, pilot screen (AID 601;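 active = viability loss from added drug above about 55%, and viability with drug at most 40%, in both replicates, limit read from the data, passing the limit was not always enough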); details: CellTiter-Glo, 72 h, at 10 µM; for differential viability (reversal): stronger effect = higher value
[8] = yeast transport mutant growth inhibition pilot in 384-well plates, post-Golgi transport modulator project (AID 636; in the data active = inhibition above about 31%); details: absorbance 615 nm, about 18 h, stronger effect = higher value
[9] = growth suppression of yeast trafficking mutant, preliminary HTS, modulators of trafficking downstream of Golgi apparatus project, 1536-format plate, OD 615 nm (AID 637; in the data active = inhibition above about 30%); details: yeast transport mutant growth, absorbance 615 nm, 18 h; stronger effect = higher value
[10] = H69AR cells + 2 uM doxorubicin, measured here: viability with 2 uM doxorubicin, stronger effect = lower value
[11] = H69AR cells, compound alone cytotoxicity

With `CN1C(=O)N(C)C(=O)C2(Cc3ccccc3N3CCOCC32)C1=O` (configuration not stated) as the compound, how does the inhibition [1] read?
Its inhibition is 0% (inactive).

And the viability [2]?
The viability was 104%.

What about the Her2 level [3] of the same compound?
Its Her2 level is 88% (inactive).

And the viability [4]?
Its viability is 104% (inactive).

What about the viability [5] of the same compound?
Its viability is 94.8% (inactive).

And the viability [6]?
The viability was 102% (inactive).

And the differential viability (reversal) ([7]; H69AR cells + 2 uM doxorubicin)?
The differential viability (reversal) was 8.12% (inactive).

What about the viability [7, 10] of the same compound?
The viability was 94%.

And the viability [7, 11]?
Its viability is 102%.

What about the inhibition [8] of the same compound?
Its inhibition is -6.8% (inactive).

And the inhibition [9]?
The inhibition was -2.86% (inactive).

For `Clc1ccc(CSC(Cn2ccnc2)c2ccc(Cl)cc2Cl)cc1` (configuration not stated), which inhibition [1] is on record?
Its inhibition is 0% (inactive).

What about the viability [2] of the same compound?
Its viability is 136%.

What about the Her2 level [3] of the same compound?
Its Her2 level is 59% (inactive).

What about the viability [4] of the same compound?
The viability was 136% (inactive).

What about the differential viability (reversal) ([7]; H69AR cells + 2 uM doxorubicin) of the same compound?
The differential viability (reversal) was -14.6% (inactive).

And the viability [7, 10]?
The viability was 48.3%.

And the viability [7, 11]?
Its viability is 33.7%.

For `CN(C)CCc1nc2ccccc2c(=O)n1-c1ccccc1`, which inhibition [1] is on record?
The inhibition was 0% (inactive).

And the viability [4]?
The viability was 107% (inactive).

And the viability [5]?
The viability was 92.1% (inactive).

What about the viability [6] of the same compound?
Its viability is 90.6% (inactive).

And the differential viability (reversal) ([7]; H69AR cells + 2 uM doxorubicin)?
Its differential viability (reversal) is -1.03% (inactive).

And the viability [7, 10]?
Its viability is 91.6%.

And the viability [7, 11]?
Its viability is 90.6%.

And the inhibition [8]?
The inhibition was -2.08% (inactive).

What about the inhibition [9] of the same compound?
The inhibition was -4.43% (inactive).

Which inhibition [1] does the source give for `CC[C@@H](CO)NC(=O)[C@@H]1C=C2c3cccc4c3c(cn4C)C[C@H]2N(C)C1` here?
The inhibition was 7% (inactive).

What about the viability [4] of the same compound?
Its viability is 147% (inactive).

And the viability [5]?
Its viability is 96.8% (inactive).

What about the viability [6] of the same compound?
The viability was 95.4% (inactive).

And the differential viability (reversal) ([7]; H69AR cells + 2 uM doxorubicin)?
The differential viability (reversal) was -1.17% (inactive).

And the viability [7, 10]?
Its viability is 96.6%.

What about the viability [7, 11] of the same compound?
The viability was 95.4%.

What about the inhibition [8] of the same compound?
Its inhibition is 1.17% (inactive).

What about the inhibition [9] of the same compound?
Its inhibition is -2% (inactive).

With `COc1ccc(CCn2c(O)c(C=NCc3cccnc3)c(=O)[nH]c2=O)cc1OC` as the compound, how does the inhibition [1] read?
The inhibition was 0% (inactive).

And the viability [4]?
Its viability is 63% (inactive).

And the viability [5]?
Its viability is 118% (inactive).

What about the viability [6] of the same compound?
Its viability is 95.4% (inactive).

And the differential viability (reversal) ([7]; H69AR cells + 2 uM doxorubicin)?
Its differential viability (reversal) is 1.12% (inactive).

And the viability [7, 10]?
Its viability is 94.3%.

And the viability [7, 11]?
The viability was 95.4%.

And the inhibition [8]?
Its inhibition is -4.67% (inactive).

And the inhibition [9]?
The inhibition was 1.97% (inactive).

For `O=c1[nH]c2ccccc2n1CCCN1CCC(n2c(=O)[nH]c3cc(Cl)ccc32)CC1`, which inhibition [1] is on record?
The inhibition was 0% (inactive).

What about the viability [4] of the same compound?
The viability was 91% (inactive).

What about the viability [5] of the same compound?
The viability was 97.8% (inactive).

What about the viability [6] of the same compound?
Its viability is 76% (inactive).

What about the differential viability (reversal) ([7]; H69AR cells + 2 uM doxorubicin) of the same compound?
The differential viability (reversal) was -6.47% (inactive).

What about the viability [7, 10] of the same compound?
The viability was 82.5%.

What about the viability [7, 11] of the same compound?
The viability was 76%.

What about the inhibition [8] of the same compound?
Its inhibition is -2.47% (inactive).

And the inhibition [9]?
Its inhibition is -0.17% (inactive).

Which results are given for `O=C(O)CCCc1ccc(N(CCCl)CCCl)cc1`?
inhibition [1]: 0% (inactive); viability [4]: 78% (inactive); viability [5]: 68.1% (inactive); viability [6]: 81.8% (inactive); differential viability (reversal) ([7]; H69AR cells + 2 uM doxorubicin): -17.3% (inactive); viability [7, 10]: 99.1%; viability [7, 11]: 81.8%; inhibition [8]: -1.17% (inactive); inhibition [9]: 0.67% (inactive)

Which results are given for `CC(C)[C@@]1(NC(=O)[C@@H]2C[C@@H]3c4cccc5[nH]cc(c45)C[C@H]3N(C)C2)O[C@@]2(O)[C@@H]3CCCN3C(=O)[C@H](Cc3ccccc3)N2C1=O`?
inhibition [1]: 4% (inactive); viability [4]: 111% (inactive); viability [5]: 4.38% (active); viability [6]: 73.8% (inactive); differential viability (reversal) ([7]; H69AR cells + 2 uM doxorubicin): -3.47% (inactive); viability [7, 10]: 77.3%; viability [7, 11]: 73.8%; inhibition [8]: -1.56% (inactive); inhibition [9]: -1.67% (inactive)
